From ChEMBL document CHEMBL1132958, “Design of monocyclic (1-3) and dicyclic (1-3/4-10) gonadotropin releasing hormone (GnRH) antagonists” (J Med Chem, 2000) come the findings set out here.

The structures appear in SMILES notation. pKi: −log10 of the molar value.

This test concerns the target T1, Gonadotropin-releasing hormone receptor (Rattus norvegicus, UniProt P30969).
T1 sequence (P30969 whole entry): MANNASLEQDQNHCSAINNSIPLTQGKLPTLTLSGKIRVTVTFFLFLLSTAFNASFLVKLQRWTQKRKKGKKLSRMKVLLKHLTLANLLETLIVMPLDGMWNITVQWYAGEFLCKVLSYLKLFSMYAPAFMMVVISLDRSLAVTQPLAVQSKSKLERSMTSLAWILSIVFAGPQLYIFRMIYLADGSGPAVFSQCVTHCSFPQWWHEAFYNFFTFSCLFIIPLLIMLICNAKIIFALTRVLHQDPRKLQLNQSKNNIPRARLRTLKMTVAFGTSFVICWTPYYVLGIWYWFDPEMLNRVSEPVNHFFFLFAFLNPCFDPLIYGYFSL
In words: Competitive radioligand binding assay for rat Gonadotropin-releasing hormone receptor cells stably transfected in human HEK293. In a few lines: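 Membranes from HEK-293 cells stably expressing rat GnRH receptor (5% sucrose homogenate; nuclei removed at 3000g, membranes pelleted at 20000g, 4 °C), 7 µg protein in 10 mM Hepes pH 7.5, 150 mM NaCl, 0.1% BSA. Competitor at varying concentrations vs des-Gly10-[125I-Tyr5,DAla6,NMeLeu7,Pro9-NHEt]GnRH (~100 000 cpm), 90 min; PEI-coated GF/C filtration, PBS wash, γ counting. Ki by nonlinear least-squares fit; ≥3 independent experiments, mean ± SEM.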
The compound `CC(=O)N[C@@H]1CC(=O)NCC(=O)NCCCC[C@H](C(=O)N[C@@H](CO)C(=O)N[C@@H](Cc2ccc(O)cc2)C(=O)N[C@H](Cc2ccc3ccccc3c2)C(=O)N[C@@H](CC(C)C)C(=O)N[C@@H](CCCN=C(N)N)C(=O)N2CCC[C@H]2C(=O)N[C@H](C)C(N)=O)NC(=O)[C@@H](Cc2ccc(Cl)cc2)NC1=O` had a pKi of 9.85.
`CC(=O)N[C@@H]1CC(=O)NCCC(=O)NCCC[C@H](C(=O)N[C@@H](CO)C(=O)N[C@@H](Cc2ccc(O)cc2)C(=O)N[C@H](Cc2ccc3ccccc3c2)C(=O)N[C@@H](CC(C)C)C(=O)N[C@@H](CCCN=C(N)N)C(=O)N2CCC[C@H]2C(=O)N[C@H](C)C(N)=O)NC(=O)[C@@H](Cc2ccc(Cl)cc2)NC1=O` showed a negative-log Ki (pKi) of 9.77.
On to `CC(=O)N[C@@H]1CNC(=O)C[C@H](C(=O)N[C@@H](CO)C(=O)N[C@@H](Cc2ccc(O)cc2)C(=O)N[C@H](Cc2ccc3ccccc3c2)C(=O)N[C@@H](CC(C)C)C(=O)N[C@@H](CCCN=C(N)N)C(=O)N2CCC[C@H]2C(=O)N[C@H](C)C(N)=O)NC(=O)[C@@H](Cc2ccc(Cl)cc2)NC1=O`, for which the pKi was 8.77.
The compound `CC(=O)N[C@@H]1CCC(=O)NCC(=O)NCCCC[C@H](C(=O)N[C@@H](CO)C(=O)N[C@@H](Cc2ccc(O)cc2)C(=O)N[C@H](Cc2ccc3ccccc3c2)C(=O)N[C@@H](CC(C)C)C(=O)N[C@@H](CCCN=C(N)N)C(=O)N2CCC[C@H]2C(=O)N[C@H](C)C(N)=O)NC(=O)[C@@H](Cc2ccc(Cl)cc2)NC1=O` had a pKi of 8.82.
In the case of `CC(=O)N[C@@H]1CCC(=O)NCC(=O)NCC[C@H](C(=O)N[C@@H](CO)C(=O)N[C@@H](Cc2ccc(O)cc2)C(=O)N[C@H](Cc2ccc3ccccc3c2)C(=O)N[C@@H](CC(C)C)C(=O)N[C@@H](CCCN=C(N)N)C(=O)N2CCC[C@H]2C(=O)N[C@H](C)C(N)=O)NC(=O)[C@@H](Cc2ccc(Cl)cc2)NC1=O`, the pKi was 7.69.
The same measure for `CC(=O)N[C@@H]1CC(=O)NCCCC(=O)NC[C@H](C(=O)N[C@@H](CO)C(=O)N[C@@H](Cc2ccc(O)cc2)C(=O)N[C@H](Cc2ccc3ccccc3c2)C(=O)N[C@@H](CC(C)C)C(=O)N[C@@H](CCCN=C(N)N)C(=O)N2CCC[C@H]2C(=O)N[C@H](C)C(N)=O)NC(=O)[C@@H](Cc2ccc(Cl)cc2)NC1=O`: 9.74; for `CC(=O)N[C@@H]1CC(=O)N[C@@H](C)C(=O)NCCC[C@H](C(=O)N[C@@H](CO)C(=O)N[C@@H](Cc2ccc(O)cc2)C(=O)N[C@H](CCCN=C(N)N)C(=O)N[C@@H](CC(C)C)C(=O)N[C@@H](CCCN=C(N)N)C(=O)N2CCC[C@H]2C(=O)N[C@H](C)C(N)=O)NC(=O)[C@@H](Cc2ccc(Cl)cc2)NC1=O`: 6.46.
The value for `CC(=O)N[C@@H]1CCC(=O)NCC[C@H](C(=O)N[C@@H](CO)C(=O)N[C@@H](Cc2ccc(O)cc2)C(=O)N[C@H](Cc2ccc3ccccc3c2)C(=O)N[C@@H](CC(C)C)C(=O)N[C@@H](CCCN=C(N)N)C(=O)N2CCC[C@H]2C(=O)N[C@H](C)C(N)=O)NC(=O)[C@@H](Cc2ccc(Cl)cc2)NC1=O` was 9.51; that for `CC(=O)N[C@@H]1CC(=O)NCCCC[C@H](C(=O)N[C@H]2CC(=O)NC[C@@H](C(N)=O)NC(=O)[C@@H]3CCCN3C(=O)[C@H](CCCN=C(N)N)NC(=O)[C@H](CC(C)C)NC(=O)[C@@H](Cc3ccc4ccccc4c3)NC(=O)[C@H](Cc3ccc(O)cc3)NC2=O)NC(=O)[C@@H](Cc2ccc(Cl)cc2)NC1=O` was 8.92; that for `CC(=O)N[C@@H]1CCC(=O)NCCC[C@H](C(=O)N[C@@H](CO)C(=O)N[C@@H](Cc2ccc(O)cc2)C(=O)N[C@H](Cc2ccc3ccccc3c2)C(=O)N[C@@H](CC(C)C)C(=O)N[C@@H](CCCN=C(N)N)C(=O)N2CCC[C@H]2C(=O)N[C@H](C)C(N)=O)NC(=O)[C@@H](Cc2ccc(Cl)cc2)NC1=O` was 8.28.
The value for `CC(=O)N[C@@H]1CC(=O)NCCC(=O)NCC[C@H](C(=O)N[C@@H](CO)C(=O)N[C@@H](Cc2ccc(O)cc2)C(=O)N[C@H](Cc2ccc3ccccc3c2)C(=O)N[C@@H](CC(C)C)C(=O)N[C@@H](CCCN=C(N)N)C(=O)N2CCC[C@H]2C(=O)N[C@H](C)C(N)=O)NC(=O)[C@@H](Cc2ccc(Cl)cc2)NC1=O` was 9.49; that for `CC(=O)N[C@@H]1CCC(=O)NCCCC[C@H](C(=O)N[C@@H](CO)C(=O)N[C@@H](Cc2ccc(O)cc2)C(=O)N[C@H](Cc2ccc3ccccc3c2)C(=O)N[C@@H](CC(C)C)C(=O)N[C@@H](CCCN=C(N)N)C(=O)N2CCC[C@H]2C(=O)N[C@H](C)C(N)=O)NC(=O)[C@@H](Cc2ccc(Cl)cc2)NC1=O` was 9.33.
In the case of `CC(=O)N[C@@H]1CCC(=O)NCCCC[C@H](C(=O)N[C@H]2CC(=O)NC[C@@H](C(N)=O)NC(=O)[C@@H]3CCCN3C(=O)[C@@H]3CCCCNC(=O)CC[C@H](NC2=O)C(=O)N[C@H](Cc2ccc4ccccc4c2)C(=O)N[C@@H](CC(C)C)C(=O)N3)NC(=O)[C@@H](Cc2ccc(Cl)cc2)NC1=O`, the pKi was 8.34.
The compound `CC(=O)N[C@@H]1CC(=O)NCC(=O)NCCC[C@H](C(=O)N[C@@H](CO)C(=O)N[C@@H](Cc2ccc(O)cc2)C(=O)N[C@H](Cc2ccc3ccccc3c2)C(=O)N[C@@H](CC(C)C)C(=O)N[C@@H](CCCN=C(N)N)C(=O)N2CCC[C@H]2C(=O)N[C@H](C)C(N)=O)NC(=O)[C@@H](Cc2ccc(Cl)cc2)NC1=O` showed a pKi of 9.47.
The same measure for `CC(=O)N[C@@H]1CC(=O)NCC(=O)NCC[C@H](C(=O)N[C@@H](CO)C(=O)N[C@@H](Cc2ccc(O)cc2)C(=O)N[C@H](Cc2ccc3ccccc3c2)C(=O)N[C@@H](CC(C)C)C(=O)N[C@@H](CCCN=C(N)N)C(=O)N2CCC[C@H]2C(=O)N[C@H](C)C(N)=O)NC(=O)[C@@H](Cc2ccc(Cl)cc2)NC1=O`: 9.15; for `CC(=O)N[C@@H]1CC(=O)N[C@@H](C)C(=O)NCCC[C@H](C(=O)N[C@@H](CO)C(=O)N[C@@H](Cc2ccc(O)cc2)C(=O)N[C@H](Cc2ccc3ccccc3c2)C(=O)N[C@@H](CC(C)C)C(=O)N[C@@H](CCCN=C(N)N)C(=O)N2CCC[C@H]2C(=O)N[C@H](C)C(N)=O)NC(=O)[C@@H](Cc2ccc(Cl)cc2)NC1=O`: 8.48; for `CC(=O)N[C@@H]1CC(=O)N[C@H](C)C(=O)NCC[C@H](C(=O)N[C@@H](CO)C(=O)N[C@@H](Cc2ccc(O)cc2)C(=O)N[C@H](Cc2ccc3ccccc3c2)C(=O)N[C@@H](CC(C)C)C(=O)N[C@@H](CCCN=C(N)N)C(=O)N2CCC[C@H]2C(=O)N[C@H](C)C(N)=O)NC(=O)[C@@H](Cc2ccc(Cl)cc2)NC1=O`: 9.24.
The value for `CC(=O)N[C@@H]1CCC(=O)NCC(=O)NCCC[C@H](C(=O)N[C@@H](CO)C(=O)N[C@@H](Cc2ccc(O)cc2)C(=O)N[C@H](Cc2ccc3ccccc3c2)C(=O)N[C@@H](CC(C)C)C(=O)N[C@@H](CCCN=C(N)N)C(=O)N2CCC[C@H]2C(=O)N[C@H](C)C(N)=O)NC(=O)[C@@H](Cc2ccc(Cl)cc2)NC1=O` was 8.38; that for `CC(=O)N[C@@H]1CC(=O)NCCCC[C@H](C(=O)N[C@@H](CO)C(=O)N[C@@H](Cc2ccc(O)cc2)C(=O)N[C@H](Cc2ccc3ccccc3c2)C(=O)N[C@@H](CC(C)C)C(=O)N[C@@H](CCCN=C(N)N)C(=O)N2CCC[C@H]2C(=O)N[C@H](C)C(N)=O)NC(=O)[C@@H](Cc2ccc(Cl)cc2)NC1=O` was 9.09; that for `CC(=O)N[C@@H]1CC(=O)N[C@H](C)C(=O)NCCC[C@H](C(=O)N[C@@H](CO)C(=O)N[C@@H](Cc2ccc(O)cc2)C(=O)N[C@H](Cc2ccc3ccccc3c2)C(=O)N[C@@H](CC(C)C)C(=O)N[C@@H](CCCN=C(N)N)C(=O)N2CCC[C@H]2C(=O)N[C@H](C)C(N)=O)NC(=O)[C@@H](Cc2ccc(Cl)cc2)NC1=O` was 8.62.
On to `CC(=O)N[C@@H]1CC(=O)NCCC[C@H](C(=O)N[C@@H](CO)C(=O)N[C@@H](Cc2ccc(O)cc2)C(=O)N[C@H](Cc2ccc3ccccc3c2)C(=O)N[C@@H](CC(C)C)C(=O)N[C@@H](CCCN=C(N)N)C(=O)N2CCC[C@H]2C(=O)N[C@H](C)C(N)=O)NC(=O)[C@@H](Cc2ccc(Cl)cc2)NC1=O`, for which the pKi is 8.80.
The same measure for `CC(=O)N[C@H]1CC(=O)NC[C@@H](C(=O)N[C@@H](CO)C(=O)N[C@@H](Cc2ccc(O)cc2)C(=O)N[C@H](Cc2ccc3ccccc3c2)C(=O)N[C@@H](CC(C)C)C(=O)N[C@@H](CCCN=C(N)N)C(=O)N2CCC[C@H]2C(=O)N[C@H](C)C(N)=O)NC(=O)[C@@H](Cc2ccc(Cl)cc2)NC1=O`: 7.51.
The same measure for `CC(=O)N[C@@H]1CC(=O)N[C@@H](C)C(=O)NCC[C@H](C(=O)N[C@@H](CO)C(=O)N[C@@H](Cc2ccc(O)cc2)C(=O)N[C@H](Cc2ccc3ccccc3c2)C(=O)N[C@@H](CC(C)C)C(=O)N[C@@H](CCCN=C(N)N)C(=O)N2CCC[C@H]2C(=O)N[C@H](C)C(N)=O)NC(=O)[C@@H](Cc2ccc(Cl)cc2)NC1=O`: 8.74; for `CC(=O)N[C@@H]1CC(=O)NCCC(=O)NC[C@H](C(=O)N[C@@H](CO)C(=O)N[C@@H](Cc2ccc(O)cc2)C(=O)N[C@H](Cc2ccc3ccccc3c2)C(=O)N[C@@H](CC(C)C)C(=O)N[C@@H](CCCN=C(N)N)C(=O)N2CCC[C@H]2C(=O)N[C@H](C)C(N)=O)NC(=O)[C@@H](Cc2ccc(Cl)cc2)NC1=O`: 9.46; for `CC(=O)N[C@@H]1CCC(=O)NCCC(=O)NCCCC[C@H](C(=O)N[C@@H](CO)C(=O)N[C@@H](Cc2ccc(O)cc2)C(=O)N[C@H](Cc2ccc3ccccc3c2)C(=O)N[C@@H](CC(C)C)C(=O)N[C@@H](CCCN=C(N)N)C(=O)N2CCC[C@H]2C(=O)N[C@H](C)C(N)=O)NC(=O)[C@@H](Cc2ccc(Cl)cc2)NC1=O`: 8.66.

As a reminder, the pKi is the Ki on a negative log10 scale, so that one unit is a factor of ten. A lower pKi goes with a large Ki.
